According to ChEMBL document CHEMBL3779882, “The cysteine releasing pattern of some antioxidant thiazolidine-4-carboxylic acids” (Eur J Med Chem, 2016):

Legend:
Format in all cases: physicochemical
[1] = Antioxidant activity assessed as cupric ion reducing activity treated with MeOH solution measured as ratio of sample to trolox molar extinction coefficient after 20 mins by CUPRAC assay
Outline: (§1)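 Reagents prepared separately: 10 mM CuSO4, 7.5 mM neocuproine and 1 M ammonium acetate buffer pH 7.0. Samples serially diluted from 6.75 μM to 1000 μM; Trolox reference at 10–70 μM. Each concentration run in triplicate. Incubated at 50°C for 20 min, then absorbance read at 450 nm for Cu(I)-neocuproine. TEAC = ε_sample/ε_Trolox.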

[2] = Antioxidant activity assessed as cupric ion reducing activity treated with 5% DMSO measured as ratio of sample to trolox molar extinction coefficient after 20 mins by CUPRAC assay; outline: as §1
[3] = Antioxidant activity assessed as DPPH free radical scavenging activity treated with 5% DMSO after 50 mins
Outline: (§2)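 Samples serially diluted from 6.75 μM to 1000 μM; BHT reference at 125–2000 μM. Sample added to 0.1 mM DPPH solution in 1:5 volume ratio. Kept in the dark at RT for 50 min, then absorbance read at 517 nm. Triplicates. Scavenging % = [1−(A_average−A_blank)/(A_control−A_blank)]×100. IC50 reported in μM as the level scavenging 50% of radical.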

[4] = Antioxidant activity assessed as DPPH free radical scavenging activity treated with methanol after 50 mins; outline: as §2
[5] = Chemical stability in 5% aqueous DMSO assessed as compound remaining at 20 uM after 20 mins by HPLC analysis; conditions: read-out: Stability
[6] = Chemical stability in 5% aqueous DMSO assessed as compound remaining at 20 uM measured immediately post treatment by HPLC analysis; conditions: read-out: Stability
Outline: (§3)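 Ring opening followed by reversed-phase HPLC-DAD on a C18 column (4.6 × 250 mm). Mobile phase water:acetonitrile 30:70 at 0.5 ml/min, 25°C. Detection at 254 nm, 5 μL injections. Cysteine release tracked from the peak of the aldehyde freed by ring cleavage. Injections made right after dissolution and again after 50 min.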

[7] = Chemical stability in PBS buffer assessed as compound remaining at 20 uM after 20 mins by HPLC analysis; conditions: read-out: Stability
[8] = Chemical stability in 5% aqueous DMSO assessed as compound remaining at 20 uM after 50 mins by HPLC analysis; conditions: read-out: Stability; outline: as §3
[9] = Chemical stability in PBS buffer assessed as compound remaining at 20 uM measured immediately post treatment by HPLC analysis; conditions: read-out: Stability; outline: as §3
[10] = Chemical stability in PBS buffer assessed as compound remaining at 20 uM after 50 mins by HPLC analysis; conditions: read-out: Stability; outline: as §3
[11] = Chemical stability in 0.1 M phosphoric acid at pH 2 assessed as compound remaining at 20 uM measured immediately post treatment by HPLC analysis; conditions: read-out: Stability; outline: as §3
[12] = Chemical stability in 0.1 M phosphoric acid at pH 2 assessed as compound remaining at 20 uM after 20 mins by HPLC analysis; conditions: read-out: Stability
[13] = Chemical stability in 0.1 M phosphoric acid at pH 2 assessed as compound remaining at 20 uM after 50 mins by HPLC analysis; conditions: read-out: Stability; outline: as §3
[14] = Chemical stability in MeOH solution assessed as compound remaining at 20 uM measured immediately post treatment by HPLC analysis; conditions: read-out: Stability; outline: as §3
[15] = Chemical stability in MeOH solution assessed as compound remaining at 20 uM after 20 mins by HPLC analysis
[16] = Chemical stability in MeOH solution assessed as compound remaining at 20 uM after 50 mins by HPLC analysis; outline: as §3

SMILES	Ratio [1]	Ratio [2]	IC50 ([3]; read-out: IC50) [µM]	IC50 [4] [µM]	remaining at 20 min, 20 µM [5] [%]	remaining at 0 min, 20 µM [6] [%]	remaining at 20 min, 20 µM [7] [%]	remaining at 50 min, 20 µM [8] [%]	remaining at 0 min, 20 µM [9] [%]	remaining at 50 min, 20 µM [10] [%]	remaining at 0 min, 20 µM [11] [%]	remaining at 20 min, 20 µM [12] [%]	remaining at 50 min, 20 µM [13] [%]	remaining at 0 min, 20 µM [14] [%]	Stability [15] [%]	Stability [16] [%]	IC50 [3]
O=C(O)[C@@H]1CSC(c2ccccc2)N1 (mixture of isomers)	1.54	0.99	45.2	844	27.8	76.3	27.8	13.8	78.4	13.8	85	62.4	49.9	96.1	95.7	95.4	
O=C(O)[C@@H]1CSC(c2ccc(Cl)cc2)N1 (mixture of isomers)	1.52	ND(Insoluble)															ND(Insoluble)
Cc1ccc(C2N[C@H](C(=O)O)CS2)cc1 (mixture of isomers)	1.22	ND(Insoluble)															ND(Insoluble)
N#Cc1ccccc1C1N[C@H](C(=O)O)CS1 (mixture of isomers)	ND(Insoluble)	ND(Insoluble)	> 1000	> 1000													
O=C(O)[C@@H]1CSC(c2c(F)cccc2F)N1 (mixture of isomers)	0.83	1.05	38.3	343	39.2	53.8	61.1	38.2	79.4	46.9	96.2	72.3	54.8	100	99.4	98.2	
O=C(O)[C@@H]1CSC(c2ccc([N+](=O)[O-])cc2)N1 (mixture of isomers)	0.74	ND(Insoluble)															ND(Insoluble)
COc1ccccc1C1N[C@H](C(=O)O)CS1 (mixture of isomers)	0.96	0.79	29.5	343	43.9	82.8	34	26.8	82.5	21	92.9	78.9	67.6	100	98.6	97.3	
COc1ccc(C2N[C@H](C(=O)O)CS2)cc1 (mixture of isomers)	ND(Insoluble)	ND(Insoluble)															ND(Insoluble)
Cc1cc(C(C)(C)C)c(O)c(C(C)(C)C)c1 [BUTYLATED HYDROXYTOLUENE]				517													ND(Insoluble)
N[C@@H](CS)C(=O)O [CYSTEINE]	0.63	0.49	18.4	19.2													

Next, values leading:

Ratio [1]	Ratio [2]	IC50 ([3]; read-out: IC50) [µM]	IC50 [4] [µM]	remaining at 20 min, 20 µM [5] [%]	remaining at 0 min, 20 µM [6] [%]	remaining at 20 min, 20 µM [7] [%]	remaining at 50 min, 20 µM [8] [%]	remaining at 0 min, 20 µM [9] [%]	remaining at 50 min, 20 µM [10] [%]	remaining at 0 min, 20 µM [11] [%]	remaining at 20 min, 20 µM [12] [%]	remaining at 50 min, 20 µM [13] [%]	remaining at 0 min, 20 µM [14] [%]	Stability [15] [%]	Stability [16] [%]	IC50 [3]	SMILES
1.5	ND(Insoluble)															ND(Insoluble)	O=C(O)[C@@H]1CSC(c2cccc(Cl)c2)N1 (mixture of isomers)
0.83	0.84	46.8	> 1000	50	83.7	69.3	28.7	92.7	50.1	87.3	64.6	43.5	100	100	98.8		O=C(O)[C@@H]1CSC(c2cccc(F)c2F)N1 (mixture of isomers)
0.57	0.75	39	46.1	5.9	6.8	11.3	5.6	15.2	8.9	12.9	11.3	10.1	4	4.1	4.2		Cc1ccccc1C1N[C@H](C(=O)O)CS1 (mixture of isomers)
0.93	0.99	61.7	46.2	16.6	17.8	17.4	15.7	15.3	17.9	21.7	17.5	14.2	15.5	25.2	38.2		O=C(O)[C@@H]1CSC(c2cccc(Cl)c2Cl)N1 (mixture of isomers)
0.8	1	37.7	39.1	16.2	19	16.3	14.3	11.6	18.5	14.1	11.5	9.5	70.5	74	75.6		O=C(O)[C@@H]1CSC(c2ccccc2Br)N1 (mixture of isomers)
